From ChEMBL document CHEMBL3244368, “[3-(1,4-Cyclohexadienyl)-L-alanine,8-lysine]vasopressin: synthesis and some pharmacological properties” (J Med Chem, 1979)
Starred links: 1 amine or outer side, 2 acyl side, 3 side chain; linkers in the order of their positions; H or OH if unused. Non-standard residues stand in square brackets, D forms with d. Residues, ends and D or L forms follow the SMILES beside them. *: point of attachment. X1 = O=C([C@H](CC1=CCC=CC1)N[*:1])[*:2]; Tos = Cc1ccc(S(=O)(=O)*)cc1; Cbz = O=C(OCc1ccccc1)*; Bn = c1ccc(C*)cc1

Experiments:
[1] = Stability of the compound in 0.2 M potassium phosphate buffer at pH 7.7 assessed as hydrolysis by measuring Tyr level in presence of alpha-amylase preparation; assay type: ADME
[2] = Stability of the compound in potassium phosphate buffer at pH 7 assessed as hydrolysis by measuring DiHPe level in presence of alpha-amylase preparation
[3] = Stability of the compound in 0.2 M potassium phosphate buffer at pH 7.7 assessed as hydrolysis by measuring Gly level in presence of alpha-amylase preparation; assay type: ADME
[4] = Stability of the compound in potassium phosphate buffer at pH 7 assessed as hydrolysis by measuring Phe level in presence of alpha-amylase preparation
[5] = Stability of the compound in 0.2 M potassium phosphate buffer at […] assessed as hydrolysis by measuring Tyr level in presence of alpha-amylase preparation and cyclohexadiene; assay type: ADME
How it was run: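 Aspergillus oryzae α-amylase preparation, 1 mg per 0.9 µmol peptide, in potassium phosphate buffer pH 7, with 1,4-cyclohexadiene (10 µL) and toluene, under N2, 37 °C, 17 h. Adjusted to pH 2.2 for amino acid analysis. Phe from a control of constituent amino acids plus enzyme subtracted to give Phe in residue 3.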

[6] = Stability of the compound in potassium phosphate buffer at pH 7 assessed as hydrolysis by measuring DiHPe level in presence of alpha-amylase preparation and cyclohexadiene
[7] = Stability of the compound in potassium phosphate buffer at pH 7 assessed as hydrolysis by measuring Phe level in presence of alpha-amylase preparation and cyclohexadiene
[8] = Stability of the compound in 0.2 M potassium phosphate buffer at pH 7.7 assessed as hydrolysis by measuring Asn/Gln level in presence of alpha-amylase preparation; assay type: ADME

With `Cc1ccc(S(=O)(=O)NCCCC[C@H](NC(=O)[C@@H]2CCCN2C(=O)[C@H](CSCc2ccccc2)NC(=O)[C@H](CC(N)=O)NC(=O)[C@H](CCC(N)=O)NC(=O)[C@H](CC2=CCC=CC2)NC(=O)[C@H](Cc2ccc(OCc3ccccc3)cc2)NC(=O)[C@H](CSCc2ccccc2)NC(=O)OCc2ccccc2)C(=O)NCC(N)=O)cc1` (Cbz-C(Bn)Y(Bn)[X1]QNC(Bn)PK(Tos)G-NH2) as the compound, how does the Drug degradation [1] read?
The Drug degradation was 77 mol%.

What about the Drug degradation [2] of the same compound?
Its Drug degradation is 57.6 mol%.

And the Drug degradation [3]?
The Drug degradation was 18 mol%.

And the Drug degradation [4]?
Its Drug degradation is 3.9 mol%.

What about the Drug degradation [5] of the same compound?
Its Drug degradation is 73 mol%.

What about the Drug degradation [6] of the same compound?
The Drug degradation was 52.4 mol%.

What about the Drug degradation [7] of the same compound?
The Drug degradation was 4.4 mol%.

And the Drug degradation [8]?
Its Drug degradation is 67 mol%.
